Tests used:
A549 = assay: MTT cytotoxicity assay; format: cell-based; details: Homo sapiens, A549, 48 h, read-out: IC50 A549
Outline: (§1)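 Human cancer (A549, MCF-7) and normal (MCF-10A, THLE2, WISH) lines cultured in RPMI-1640/DMEM with L-glutamine, 10% FBS and 1% penicillin-streptomycin at 37 °C, 5% CO2. […] MTT absorbance read at […]. IC50 taken from concentration-viability curves.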

Topoisomerase II = Topoisomerase II (Homo sapiens, UniProt P11388); assay: Topo II inhibition assay; format: biochemical
MCF-7 = assay: MTT cytotoxicity assay; format: cell-based; details: Homo sapiens, MCF7, 48 h, read-out: IC50 MCF-7
Outline: as §1

[1] = read-out: IC50 broad anticancer activity; cited from earlier work

Topoisomerase II, sequence (P11388 whole entry): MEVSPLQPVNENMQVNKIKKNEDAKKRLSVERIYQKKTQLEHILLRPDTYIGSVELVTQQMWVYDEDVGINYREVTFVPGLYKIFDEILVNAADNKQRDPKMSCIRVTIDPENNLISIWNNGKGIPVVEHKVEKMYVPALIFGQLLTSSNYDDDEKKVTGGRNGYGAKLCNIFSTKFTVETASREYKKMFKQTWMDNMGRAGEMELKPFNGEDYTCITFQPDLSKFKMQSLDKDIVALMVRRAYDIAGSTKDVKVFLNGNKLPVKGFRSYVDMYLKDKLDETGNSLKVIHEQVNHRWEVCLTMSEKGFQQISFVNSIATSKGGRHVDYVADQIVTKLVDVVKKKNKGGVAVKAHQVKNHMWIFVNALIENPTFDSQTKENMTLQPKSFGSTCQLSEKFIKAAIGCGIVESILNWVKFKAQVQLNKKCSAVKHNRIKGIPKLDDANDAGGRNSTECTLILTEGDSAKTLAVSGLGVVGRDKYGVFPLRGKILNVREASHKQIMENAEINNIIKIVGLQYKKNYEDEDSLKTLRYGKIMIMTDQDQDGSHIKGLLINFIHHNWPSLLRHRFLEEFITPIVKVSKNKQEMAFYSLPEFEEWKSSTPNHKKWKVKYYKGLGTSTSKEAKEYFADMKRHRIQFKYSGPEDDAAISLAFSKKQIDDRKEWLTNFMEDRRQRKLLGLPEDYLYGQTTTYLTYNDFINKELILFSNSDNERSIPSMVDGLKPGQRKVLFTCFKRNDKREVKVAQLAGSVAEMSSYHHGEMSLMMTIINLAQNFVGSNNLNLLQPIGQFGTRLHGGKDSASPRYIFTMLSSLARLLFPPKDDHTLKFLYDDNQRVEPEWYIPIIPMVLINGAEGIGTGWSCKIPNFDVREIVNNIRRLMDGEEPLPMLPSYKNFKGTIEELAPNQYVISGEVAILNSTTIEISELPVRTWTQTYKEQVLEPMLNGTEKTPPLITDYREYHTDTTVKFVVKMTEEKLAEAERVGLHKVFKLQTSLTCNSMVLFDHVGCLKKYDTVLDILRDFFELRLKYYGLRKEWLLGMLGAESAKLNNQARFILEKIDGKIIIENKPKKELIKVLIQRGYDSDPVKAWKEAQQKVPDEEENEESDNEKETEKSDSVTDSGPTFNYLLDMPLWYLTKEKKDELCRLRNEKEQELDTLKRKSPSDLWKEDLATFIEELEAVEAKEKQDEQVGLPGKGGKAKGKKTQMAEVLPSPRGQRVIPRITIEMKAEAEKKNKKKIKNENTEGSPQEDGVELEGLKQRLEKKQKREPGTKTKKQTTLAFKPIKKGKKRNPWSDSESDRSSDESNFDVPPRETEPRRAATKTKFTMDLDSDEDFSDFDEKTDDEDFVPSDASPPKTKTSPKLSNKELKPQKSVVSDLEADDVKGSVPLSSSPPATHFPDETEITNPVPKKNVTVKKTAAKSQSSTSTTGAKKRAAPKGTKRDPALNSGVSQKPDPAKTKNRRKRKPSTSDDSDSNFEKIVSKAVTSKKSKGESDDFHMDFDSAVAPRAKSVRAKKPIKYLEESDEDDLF

## CC(=O)OC[C@H]1O[C@@H](N2C(=O)/C(=C/c3ccccc3)SC2=S)[C@H](OC(C)=O)[C@@H](OC(C)=O)[C@@H]1OC(C)=O [Compound 11a, 5-((Z)-Benzylidene)-3-(2′,3′,4′,6′-tetra-O-acetyl-β-D-glucopyranosyl)-2-thioxo-4-thiazolidinone]
A549
  IC50: 9.8 ± 0.11 µM
Topoisomerase II
  IC50: 7.6 ± 0.24 µM
MCF-7
  IC50: 3.7 ± 0.13 µM

## CCN1C(=O)C(=Cc2ccccc2)SC1=S [BTR-1, 5-Benzylidene-3-ethyl rhodanine]
[1]
  IC50: < 10 µM
